Experimental data: ChEMBL document CHEMBL1139079, “Synthesis and HIV-1 integrase inhibitory activity of spiroundecane(ene) derivatives” (Bioorg Med Chem Lett, 2007)
Active and inactive are the calls of the source. The rule behind the calls is not given here.

Key:
[1] = target: Human immunodeficiency virus type 1 integrase (Human immunodeficiency virus 1) (UniProt Q7ZJM1); test: (§1) Inhibition of recombinant HIV1 integrase 3'-end processing activity
How it was run: (§2)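 Recombinant HIV-1 integrase with a 21 bp duplex substrate, 5'-[32P]-labelled. 3'-processing read as release of the terminal dinucleotide; strand transfer read as DNA products longer than the starting substrate. Products resolved by PAGE. IC50 given as mean and standard deviation of at least three independent experiments.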

[2] = target: Human immunodeficiency virus type 1 integrase (Human immunodeficiency virus 1) (UniProt Q7ZJM1); test: (§3) Inhibition of recombinant HIV1 integrase strand transfer activity; how it was run: as §2
[3] = Cytotoxicity against MT2 cells; assay type: cell-based; settings: human
[4] = target: T1, Human immunodeficiency virus type 1 integrase (Human immunodeficiency virus 1, UniProt Q7ZJM1); test: as §1; how it was run: as §2
T1 sequence (Q7ZJM1 whole entry): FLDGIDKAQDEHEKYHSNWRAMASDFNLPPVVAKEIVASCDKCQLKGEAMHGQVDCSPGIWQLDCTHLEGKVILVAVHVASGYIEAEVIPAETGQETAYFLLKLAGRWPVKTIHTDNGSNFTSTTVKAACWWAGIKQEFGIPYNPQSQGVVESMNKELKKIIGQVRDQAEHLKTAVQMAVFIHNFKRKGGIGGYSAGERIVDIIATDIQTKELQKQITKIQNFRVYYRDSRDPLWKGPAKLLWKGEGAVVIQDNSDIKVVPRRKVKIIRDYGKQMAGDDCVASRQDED

[5] = target: T1, Human immunodeficiency virus type 1 integrase; test: as §3; how it was run: as §2
[6] = target: T1, Human immunodeficiency virus type 1 integrase; test: Inhibition of recombinant HIV1 integrase mediated-disintegration activity
How it was run: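 Reverse of strand transfer, run with recombinant HIV-1 integrase on a Y-oligomer substrate carrying a 5'-[32P] label. Cleavage of the 34-mer strand releases a radiolabelled 19-bp oligonucleotide, which was detected by PAGE after reactions over a range of drug concentrations. IC50 derived from the gel analysis.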

Chain of Human immunodeficiency virus type 1 integrase (Human immunodeficiency virus 1) (Q7ZJM1 as listed by the source): as the sequence (Q7ZJM1 whole entry) above

Row | SMILES | Activity [1] | Activity [2] | CC50 [3] [µM] | IC50 [4] [µM] | IC50 [5] [µM] | IC50 [6] [µM]
1 | CC1(C)OC(=O)C2(C(=O)O1)[C@@H](c1ccco1)CC(=O)C[C@H]2c1ccccc1Cl | inactive | inactive | > 111 |  |  | 
2 | CC1(C)OC(=O)C2(C(=O)O1)[C@@H](c1ccco1)CC(=O)C[C@H]2c1ccc(F)cc1 | inactive | inactive | > 111 |  |  | 
3 | COc1ccc([C@@H]2CC(=O)C[C@H](c3ccco3)C23C(=O)OC(C)(C)OC3=O)cc1OC |  |  | > 111 | 111 | 91.5 | 
4 | COc1ccc([C@@H]2CC(=O)C[C@H](c3ccco3)C23C(=O)OC(C)(C)OC3=O)cc1O | inactive | inactive | > 111 |  |  | 
5 | COc1cccc([C@@H]2CC(=O)C[C@H](c3ccco3)C23C(=O)OC(C)(C)OC3=O)c1OC |  |  | > 111 | 44.8 | 44.2 | 
6 | CC1(C)OC(=O)C2(C(=O)O1)[C@@H](c1ccco1)CC(=O)C[C@H]2c1c[nH]c2ccccc12 |  |  | > 111 | 11.1 | 9.6 | 19.2
7 | COc1ccc([C@@H]2CC(=O)C[C@H](c3ccccc3OC)C23C(=O)OC(C)(C)OC3=O)cc1O | inactive | inactive | > 111 |  |  | 
8 | COc1ccc([C@@H]2CC(=O)C[C@H](c3ccco3)C23C(=O)OC(C)(C)OC3=O)cc1 |  |  | > 111 | 130 | 36.3 | 
9 | CC1(C)OC(=O)C2(C(=O)O1)[C@@H](c1ccco1)CC(=O)C[C@H]2c1ccc(Br)cc1 | inactive | inactive | > 111 |  |  | 
10 | COc1ccc([C@H]2CC(=O)CCC23C(=O)OC(C)(C)OC3=O)cc1 |  |  | > 111 | 142 | 97.5 | 
11 | CCOC(=O)C1=C(O)CCC2(C(=O)OC(C)(C)OC2=O)[C@H]1c1ccccc1OC | inactive |  | > 111 |  | 281 | 
12 | CC1(C)OC(=O)C2(C(=O)O1)[C@@H](c1ccco1)CC(=O)C[C@H]2c1ccco1 |  |  | > 111 | 32.9 | 17.6 | 81.4
13 | CCOC(=O)C1=C(O)CCC2(C(=O)OC(C)(C)OC2=O)[C@H]1c1ccco1 |  |  | > 111 | 67.8 | 43.8 | 213
14 | COc1ccc([C@@H]2CC(=O)C[C@H](c3ccco3)C23C(=O)OC(C)(C)OC3=O)c(C)c1 | inactive | inactive | > 111 |  |  | 
15 | CC1(C)OC(=O)C2(C(=O)O1)[C@@H](c1ccco1)CC(=O)C[C@H]2c1ccccc1 |  |  | > 111 | 141 | 132 | 
